S100A4 MyoIIA – inhibitors of human S100A4 binding to myosin IIA peptide; P26447; AID 652163; S100A4/TAMRA-MyoIIA peptide fluorescence polarization; inhibition, % at 10.7 µM; 0.14% of 360,000 active;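 active = mean inhibition of at least 70% across replicates, with every replicate also reaching that level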
Target sequence (P26447 whole entry, looked up): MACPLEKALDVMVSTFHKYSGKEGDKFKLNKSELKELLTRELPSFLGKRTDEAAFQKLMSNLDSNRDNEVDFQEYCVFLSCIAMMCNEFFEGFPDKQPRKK
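incubation = readout 5 min after mixing, signal stable up to 60 min | system = S100A4 monomer protein | buffer or medium = HEPES pH 7.2 with CaCl2, KCl, NaCl, DTT, Triton | benchmarks = neutral control DMSO, positive control TFP | also added = fluorescent myosin IIA peptide, 5 nM | compound dosing = one concentration per compound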
MLL AF4-AF9 inh – MLL-AF4/AF9 protein interaction inhibition; AlphaScreen, biotin-AF4 peptide binding to FLAG-AF9; inhibition, % at 10 µM; P42568; 0.47% of 350,000 active;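 active = every replicate reaching a set inhibition limit, whatever the replicate mean, cut at about 25% in these data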;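 note: 0% = plate neutral control median and 100% = total signal loss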
SIRT5 block – sirtuin-5 (human) deacylase inhibition; inhibition, % at 15 µM; Purified SirT5, succinyl-peptide AMC, trypsin-coupled fluorescence; 1.1% of 330,000 active; Q9NXA8; in the data active = inhibition above about 15%
Target sequence (Q9NXA8 whole entry, looked up): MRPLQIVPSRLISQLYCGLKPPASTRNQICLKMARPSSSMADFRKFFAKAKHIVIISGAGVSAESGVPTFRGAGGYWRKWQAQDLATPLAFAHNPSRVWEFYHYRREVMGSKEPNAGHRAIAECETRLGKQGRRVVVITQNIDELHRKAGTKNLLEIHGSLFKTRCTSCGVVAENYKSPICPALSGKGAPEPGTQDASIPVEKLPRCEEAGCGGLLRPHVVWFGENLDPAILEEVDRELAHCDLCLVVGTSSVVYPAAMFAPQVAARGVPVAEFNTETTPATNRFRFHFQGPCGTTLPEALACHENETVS
E-selectin induc – E-selectin induction on HUVECs; P16581; activation, % at 7.58 µM; 0.37% of 260,000 active; HUVEC E-selectin immunofluorescence imaging; normalized: neutral wells 0, TNF-alpha wells 100;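 active = mean E-selectin-positive cell signal at least 10% of the positive control, reached in at least 60% of replicates, without over 20% cell loss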
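assay system = HUVEC, human umbilical vein endothelial cells | input = 3,000 HUVEC seeded per well | medium = EGM-2 growth medium on 0.1% gelatin-coated wells | dosing = one compound dose added by pin transfer | signal = immunofluorescence imaging | read-out basis = % PE-positive cells | control set = TNF-alpha, DMSO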
rRNA inh HTS – inhibitors of bacterial rRNA selective over humanized ribosomes; 1.6% of 350,000 active; AID 720706; E. coli WT GFP vs humanized-ribosome RFP mutants, fluorescence, 24 h; hits give low values; DMSO median 0, no signal -100; GFP signal change (wild-type ribosome), % (no concentration beside the values);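 active = significant combined selectivity score with lowered wild-type GFP, culture density cut under 30%, mutant RFP and density less affected; inactive = any of these conditions unmet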
ERAP1 inh – ERAP1 (human) enzyme inhibition. recombinant ERAP1, Leu-AMC fluorescence, 60 min. AID 652197. inhibition, % at 10.7 µM. Q9NZ08. 0.15% of 340,000 active;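 active = mean replicate inhibition of at least 30%, or all replicates individually reaching that 30% level; inactive = mean below 30% and not every replicate reaching it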;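 note: 0% = neutral control wells and 100% = L-leucinethiol positive control wells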
* = called active by the depositor. Compounds with a hit are over-represented: about 3.4% of the library has one in this group of screens.

For CC(=NNc1cc(C)c2ccccc2n1)c1ccccn1 the results were S100A4 MyoIIA 5.9, MLL AF4-AF9 inh 28.6*, E-selectin induc -0.3 and ERAP1 inh -0.4.
COc1ccccc1-c1ccc(SCc2ccc(F)cc2)nn1 was read as S100A4 MyoIIA -4.9, MLL AF4-AF9 inh -2.1, SIRT5 block -3.3, rRNA inh HTS -30.7* and ERAP1 inh -1.7.
Screening O=C(N/N=C/c1cccc2nccnc12)c1ccncc1 returned S100A4 MyoIIA 5.5, MLL AF4-AF9 inh -4.1, SIRT5 block 7.3, rRNA inh HTS 2.3 and ERAP1 inh -2.4.
Screening Cc1ccc(O)c(-c2cc(C(=O)Nc3ccc(S(=O)(=O)Nc4nccc(C)n4)cc3)[nH]n2)c1 returned S100A4 MyoIIA -11.9, MLL AF4-AF9 inh -0.2, SIRT5 block -1.2, E-selectin induc 6.1, rRNA inh HTS -28.6* and ERAP1 inh 2.2.
For CO[C@H]1CN(C)C(=O)c2cc(NS(=O)(=O)c3cccc(F)c3)ccc2OC[C@@H](C)NC[C@H]1C the results were E-selectin induc -0.2 and rRNA inh HTS 4.3.
CCC(C)N(C(=O)CSc1ncnc2sccc12)C1CCS(=O)(=O)C1 (centres undefined) was read as S100A4 MyoIIA 3.0, MLL AF4-AF9 inh -1.2, SIRT5 block -1.5, rRNA inh HTS 3.5 and ERAP1 inh -6.7.
`Cc1cc2c(sc3ccccc32)c(C)n1` gave S100A4 MyoIIA 7.2, MLL AF4-AF9 inh -4.5, SIRT5 block -6.0, E-selectin induc 7.0, rRNA inh HTS -23.6* and ERAP1 inh 3.2.
For COc1cccc2c(=O)n(CC(=O)N3CCCc4ccccc43)ccc12 the results were S100A4 MyoIIA 0.6, MLL AF4-AF9 inh 0.7, SIRT5 block 23.0*, E-selectin induc 2.4, rRNA inh HTS -0.5 and ERAP1 inh 3.3.
`O=C(C[C@H]1CC[C@H]2[C@@H](COC[C@@H](O)CN2S(=O)(=O)c2ccccc2)O1)NCC1CCCCC1` gave S100A4 MyoIIA 6.3, MLL AF4-AF9 inh 6.1, SIRT5 block 2.5, E-selectin induc 0.0, rRNA inh HTS -2.9 and ERAP1 inh 0.2.
`COc1ccc2c3c([nH]c2c1)[C@H](CO)N(C(=O)CN(C)C)CC31CN(C(=O)c2ccncc2)C1` gave S100A4 MyoIIA 5.4, MLL AF4-AF9 inh 1.8, E-selectin induc 0.4, rRNA inh HTS 0.8 and ERAP1 inh -4.9.
`CCc1cnc(N2[C@H](C#N)[C@H](c3ccc(-c4cccc(F)c4)cc3)[C@@H]2CO)s1` gave S100A4 MyoIIA -0.7, MLL AF4-AF9 inh -12.2, SIRT5 block -0.8, E-selectin induc 0.0, rRNA inh HTS 0.9 and ERAP1 inh 2.1.
For CC(C)c1cn(CC[C@H]2CC[C@@H](NC(=O)C3CCCCC3)[C@@H](CO)O2)nn1 the results were S100A4 MyoIIA -38.8, MLL AF4-AF9 inh -1.4, SIRT5 block 0.4, E-selectin induc 0.0, rRNA inh HTS 0.6 and ERAP1 inh -2.3.
Screening O=C(Cc1ccccn1)NCC[C@@H]1CC[C@H](NS(=O)(=O)c2ccc(Cl)cc2)[C@H](CO)O1 returned S100A4 MyoIIA 11.1, MLL AF4-AF9 inh 20.9, SIRT5 block -3.9, E-selectin induc -0.2, rRNA inh HTS 0.2 and ERAP1 inh -1.1.
For COc1cccc(N2CC(C(=O)Nc3nnc(SCC(=O)N4CCCC4)s3)CC2=O)c1 (centres undefined) the results were S100A4 MyoIIA 2.9, MLL AF4-AF9 inh 0.8, SIRT5 block 17.0*, E-selectin induc 0.3, rRNA inh HTS 9.2 and ERAP1 inh 4.2.
`CN(C)CC(=O)Nc1ccc2c(c1)[C@@H]1C[C@H](CC(=O)NC3CCCCC3)O[C@@H](CO)[C@@H]1O2` gave S100A4 MyoIIA -4.5, MLL AF4-AF9 inh -2.0, SIRT5 block -2.8, E-selectin induc 0.1, rRNA inh HTS 0.8 and ERAP1 inh -1.2.
Screening CC(=O)Oc1ccc(C2=Cc3ccc(OC(C)=O)cc3OC2C)cc1 (centres undefined) returned S100A4 MyoIIA 4.1, MLL AF4-AF9 inh -52.9, E-selectin induc 118.3*, rRNA inh HTS -12.9 and ERAP1 inh 2.6.

Source: PubChem BioAssay
